Here are results for three molecules from ChEMBL document CHEMBL3352174, “Identification of a New RXRα Antagonist Targeting the Coregulator-Binding Site” (ACS Med Chem Lett, 2014).

Residue numbers refer to the chain shown, from its start. The source made the active and inactive calls. No cut-off for these calls is given here.

In experiment [1] the test system is T1, Retinoic acid receptor RXR-alpha (Homo sapiens), P19793 [V298S].
T1 sequence (whole entry): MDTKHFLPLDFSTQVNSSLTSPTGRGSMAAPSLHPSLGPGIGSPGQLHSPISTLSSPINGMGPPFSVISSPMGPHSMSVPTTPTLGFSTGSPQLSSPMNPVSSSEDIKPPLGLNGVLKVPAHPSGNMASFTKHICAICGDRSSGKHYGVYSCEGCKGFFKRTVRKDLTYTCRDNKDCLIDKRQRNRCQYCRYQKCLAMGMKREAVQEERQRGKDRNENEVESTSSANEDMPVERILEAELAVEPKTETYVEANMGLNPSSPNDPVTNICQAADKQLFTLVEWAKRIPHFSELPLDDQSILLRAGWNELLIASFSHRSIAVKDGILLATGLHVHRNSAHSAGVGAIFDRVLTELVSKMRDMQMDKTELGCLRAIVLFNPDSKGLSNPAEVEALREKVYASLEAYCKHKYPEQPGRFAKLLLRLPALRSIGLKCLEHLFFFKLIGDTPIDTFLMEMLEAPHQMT
Briefly: Antagonist activity against RXRalpha V298S mutant (unknown origin) expressed in human HEK293T cells assessed as inhibition of 9-cis-RA-induced receptor transactivation at 1 uM after 18 hrs by luciferase reporter gene based mammalian one-hybrid assay. In kind it is cell-based. The note with it: HEK-293T. The procedure, abridged: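 The pG5-Luc reporter was cotransfected with pBind-RXRα/V298S (Gal4-fusion construct) into HEK-293T cells. Cells were then exposed to the indicated compounds for 18 h, and luciferase reporter activity was measured.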

For experiment [2], the system named is T2, Retinoic acid receptor RXR-alpha (Homo sapiens), P19793 [C432W].
T2 sequence (whole entry): T1 sequence (whole entry) with S298V, C432W
The conditions noted are these: HEK-293T, 1 uM.

Experiment [3] concerns T3, Retinoic acid receptor RXR-alpha (Homo sapiens), P19793 [A272W].
T3 sequence (whole entry): T1 sequence (whole entry) with A272W, S298V
The conditions noted are these: HEK-293T, 1 uM.

Experiment [4] relates to T4, Retinoic acid receptor RXR-alpha (Homo sapiens), P19793 [F313A].
T4 sequence (whole entry): T1 sequence (whole entry) with S298V, F313A
The conditions noted are these: HEK-293T, 1 uM.

For experiment [5], the target named is T5, Retinoic acid receptor RXR-alpha (Homo sapiens) (UniProt P19793).
T5 sequence (whole entry): T1 sequence (whole entry) with S298V
Briefly: Antagonist activity against Myc-tagged RXRalpha ligand binding domain (unknown origin) expressed in human MCF7 cells assessed as inhibition of 9-cis-RA-induced receptor transactivation at 10 uM after 18 hrs by luciferase reporter gene based mammalian one-hybrid assay. In kind it is cell-based. The procedure, abridged:
(§1)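 MCF-7 cells co-transfected with pG5-Luc reporter and pBind-RXRα-LBD. […] Read-out was dual-luciferase, with firefly normalized to Renilla for transfection efficiency. Single-concentration tests used 10 μM. Mean ± SD.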

Experiment [6] addresses T5, Retinoic acid receptor RXR-alpha (Homo sapiens). Briefly: Antagonist activity against Myc-tagged RXRalpha ligand binding domain (unknown origin) expressed in human MCF7 cells assessed as inhibition of 9-cis-RA-induced receptor transactivation after 18 hrs by luciferase reporter gene based mammalian one-hybrid assay. In kind it is cell-based. The procedure, abridged: as §1

In the case of `CCCCCOc1cc2c(cc1-c1cc(/C=C/C(=O)O)ccc1O)C(C)(C)CCC2(C)C`, the inhibition result in experiment [1] is “Active”.
As for `CCCOc1cc2c(cc1C(=C1CC1)c1ccc(C(=O)O)cc1)C(C)(C)CCC2(C)C`, the inhibition result in experiment [2] and in experiment [3] was “inactive” each time. For the same molecule, the inhibition result in experiment [1] and in experiment [4] was “Active” in each case.
As to `CCC(Sc1nc2ccccc2s1)C(=O)N/N=C/c1c(O)ccc2ccccc12` (configuration not stated), the inhibition entry in experiment [5] is “Active”. Moreover, in experiment [6], the inhibition entry is “Dose-dependent effect”.
